TCR-CD3 inh: human TCR-CD3 binding inhibition; hit rate 0.37% among 360,000; AID 651800; inhibition, % at 9.4 µM; TAMRA-labeled TCR probe fluorescence, biochemical;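 also: recombinant mutant TCR 2C K166C tagged with TAMRA read by polarization; 0% = receptor in buffer alone and 100% = receptor with positive control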
HTRA1 inh: inhibitors of human serine peptidase HTRA1; recombinant HTRA1, FP-rhodamine activity-based probe, fluorescence polarization; AID 504803; hit rate 0.5% among 340,000; inhibition, % at 5.96 µM; Q92743; in the data active = inhibition above about 36%;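 also: 0% = enzyme with DMSO and 100% = wells lacking enzyme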
Target sequence (Q92743 whole entry, looked up): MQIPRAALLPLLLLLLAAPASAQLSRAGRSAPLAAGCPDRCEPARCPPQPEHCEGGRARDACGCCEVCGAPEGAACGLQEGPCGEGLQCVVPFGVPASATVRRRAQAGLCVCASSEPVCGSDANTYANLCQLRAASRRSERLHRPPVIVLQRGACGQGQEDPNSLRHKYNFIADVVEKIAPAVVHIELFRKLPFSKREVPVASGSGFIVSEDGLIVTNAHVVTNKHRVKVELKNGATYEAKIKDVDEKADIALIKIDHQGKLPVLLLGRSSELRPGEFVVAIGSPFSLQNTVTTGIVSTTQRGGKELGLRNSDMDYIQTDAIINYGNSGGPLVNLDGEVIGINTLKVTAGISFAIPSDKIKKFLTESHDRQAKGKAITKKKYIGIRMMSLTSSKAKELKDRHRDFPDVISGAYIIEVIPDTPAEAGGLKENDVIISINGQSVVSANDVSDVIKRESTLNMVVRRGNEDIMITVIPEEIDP
mABHD4 FP: inhibitors of mouse ABHD4; Q8VD66; purified mABHD4, FP-Rh probe fluorescence polarization; inhibition, % at 8.92 µM; hit rate 0.54% among 370,000; AID 720543;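 active = inhibition exceeding the mean over every tested compound plus 3 SD, cut at about 30% in these data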;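 also: 0% = plate median of compound wells and 100% = S159A mutant with DMSO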
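Material: mouse ABHD4 enzyme, wild type; Benchmarks: S159A mutant high control, sample median low control; Buffer or medium: HEPES pH 7.0, NaCl, Pluronic buffer; Signal: fluorescence polarization; Read-out: percent inhibition of probe binding, normalized to plate controls; Timing: pre-incubation 45 min, probe exposure 60 min, at 25 °C; Dosing: 8.92 µM, single dose.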
Tn7 DDE FP: inhibitors of Tn7 peptide binding to human fibrin DD(E); FP displacement of FITC-Tn7 peptide from fibrin DD(E); 0% = median of compound wells per plate; P02675; inhibition, % at 8.3 µM; hit rate 0.13% among 370,000;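 active = inhibition above the mean of compounds falling within the control limits plus 3 SD of them, cut at about 14% in these data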;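 also: 0% = plate median of compound wells and 100% = 10 µM Aha-Tn7 peptide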
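Assay system: human fibrin DD(E). Input: DD(E) 2 µM final. Medium: Tris buffer with calcium and detergent, pH 7.8. Compound dosing: single point at 8.3 µM. Timing: 10 min plus 3 h, room temperature. Technique: fluorescence polarization of the labelled Tn7 tracer. Read-out: percent inhibition. Replicates: singlicate testing.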
Tn6 DDE FP: disrupts Tn6 cyclic peptide binding to fibrin D-Dimer-E complex; P02675; Fibrin DD(E) TRITC-Tn6 fluorescence polarization displacement; inhibition, % at 8.3 µM; hit rate 0.21% among 370,000; AID 720509;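 active = inhibition above a per-campaign cutoff: mean of compounds within control limits plus 3 SD, cut at about 15% in these data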;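 also: 0% = median of all compound wells on the plate and 100% = blocking peptide control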
SIAE inh: inhibitors of human sialic acid acetylesterase SIAE; SIAE FP-Rh probe binding, fluorescence polarization; inhibition, % at 9.66 µM; hit rate 0.69% among 370,000; AID 1053197;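 active = inhibition above a cutoff: mean of compounds within the control limits plus 3 SD of those, cut at about 17% in these data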;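 also: 0% = plate median of compound wells and 100% = probe without SIAE protein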
BSA probe FL: BSA probe counter-screen for TCR-CD3 inhibitors; shares compounds with TCR-CD3 inh; TAMRA-labeled BSA probe fluorescence counterscreen; inhibition, % at 9.4 µM; hit rate 10% among 1,200; in the data active = inhibition above about 23%;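 also: 0% = buffer low control and 100% = reference high control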
TCR-CD3 conf: TCR-CD3 interaction inhibition, confirmation. inhibition, % at 9.4 µM. hit rate 48% among 1,200. shares compounds with TCR-CD3 inh. TAMRA-labeled TCR probe fluorescence binding assay
Active calls of the source: *. A selection: hits, their analogues and other compounds. The true share with any hit is near 1.8%. Rule as the data show it, unless noted: active = inhibition above about 19%; inactive = the rest.

How did CC(=O)c1ccc(OC2(C)CCN(Cc3cc4ccccc4[nH]3)C2)cc1 (stereo not drawn) do in these assays?
TCR-CD3 inh: 31*; mABHD4 FP: 6; Tn7 DDE FP: 7; Tn6 DDE FP: 7; SIAE inh: 9; BSA probe FL: 2; TCR-CD3 conf: 3

What do the screens show for `O=C(/C=C/c1ccccc1)Nc1cccc(C(=O)NCCCCc2ccccc2)c1`?
TCR-CD3 inh: 44*; HTRA1 inh: -108; mABHD4 FP: -93; Tn7 DDE FP: -3; Tn6 DDE FP: -4; SIAE inh: -151; BSA probe FL: 7; TCR-CD3 conf: 16

How did CSCC[C@H](NS(=O)(=O)c1ccc(C)cc1)C(=O)N1CCC(C(=O)N[C@H](C(=O)O)c2ccccc2)CC1 do in these assays?
TCR-CD3 inh: 2; HTRA1 inh: -2; mABHD4 FP: -3; Tn7 DDE FP: -1; Tn6 DDE FP: -2; SIAE inh: -8

Results for COC(=O)c1ccccc1NC(=S)NC(=O)c1ccc2c(c1)OCO2 ?
TCR-CD3 inh: 45*; HTRA1 inh: 3; mABHD4 FP: 3; Tn7 DDE FP: 5; Tn6 DDE FP: 7; SIAE inh: 3; BSA probe FL: -1; TCR-CD3 conf: -1

How did CCOP(=O)(OCC)C(NC(=O)Nc1ccc(Cl)cc1)C(=O)N(CC)CC (stereo not drawn) do in these assays?
TCR-CD3 inh: 21*; HTRA1 inh: -2; mABHD4 FP: -3; Tn7 DDE FP: 6; Tn6 DDE FP: 2; SIAE inh: -7; BSA probe FL: 0; TCR-CD3 conf: 1

Results for Cc1cccc(OCC(=O)NCC(=O)N/N=C/c2cc(Br)cc(Br)c2O)c1 ?
TCR-CD3 inh: 51*; HTRA1 inh: 18; mABHD4 FP: -6; Tn7 DDE FP: 3; Tn6 DDE FP: -3; SIAE inh: 5; BSA probe FL: -18; TCR-CD3 conf: 41*

Results for Cc1cc(C(=O)OCC(=O)NC2(C#N)CCCCC2)c(C)o1 ?
TCR-CD3 inh: -6; HTRA1 inh: 6; mABHD4 FP: -5; Tn7 DDE FP: 0; Tn6 DDE FP: -4; SIAE inh: -12

Results for COc1cc(Cl)c(C)cc1NC(=S)NN ?
TCR-CD3 inh: 4; HTRA1 inh: 4; mABHD4 FP: -1; Tn7 DDE FP: -3; Tn6 DDE FP: 5; SIAE inh: 8

How did C/C(=C\C(=O)c1ccc(Br)cc1)NNC(=O)c1ccc(O)cc1 do in these assays?
TCR-CD3 inh: 35*; HTRA1 inh: 31; mABHD4 FP: -19; Tn7 DDE FP: 2; Tn6 DDE FP: -9; SIAE inh: 1; BSA probe FL: -12; TCR-CD3 conf: 27*

What do the screens show for `C=CCNc1nc(C)c(CNc2c(C)cc(C)cc2C)nc1C#N`?
TCR-CD3 inh: 7; HTRA1 inh: -3; mABHD4 FP: 0; Tn7 DDE FP: 4; Tn6 DDE FP: 2; SIAE inh: -5

How did CCOC(=O)C1(Cc2ccccc2)C(=O)N(CCCN(C)C)c2ccccc21 (stereo not drawn) do in these assays?
TCR-CD3 inh: 6; mABHD4 FP: -1; Tn7 DDE FP: -6; Tn6 DDE FP: 3; SIAE inh: -2

What do the screens show for `Cc1ccc(-c2cc(C(=O)Nc3ccncc3)c3ccccc3n2)cc1`?
TCR-CD3 inh: 6; HTRA1 inh: -13; mABHD4 FP: 2; Tn7 DDE FP: 3; Tn6 DDE FP: 1; SIAE inh: -3

How did O=C(CN(c1cccc(Br)c1)S(=O)(=O)c1ccccc1)N/N=C/c1cc([N+](=O)[O-])ccc1O do in these assays?
TCR-CD3 inh: 30*; mABHD4 FP: 4; Tn7 DDE FP: -5; Tn6 DDE FP: -6; SIAE inh: 15; BSA probe FL: -16; TCR-CD3 conf: 28*

High-throughput results: PubChem, The Scripps Research Institute Molecular Screening Center
